Screening results: PubChem BioAssay, several laboratories
In the library only some 2.8% were active in any assay of this set; here they are far more common.
NPY Y1 blocker: antagonists of human neuropeptide Y receptor Y1 | AID 1040 | inhibition, % at 3.6 µM | actives 1% (n = 200,000) | P25929 | HEK293-CNG Y1 cells, membrane potential fluorescence; NPY at EC95, then isoproterenol;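 active = inhibition above the campaign mean inhibition of all tested compounds plus 3 SD, cut at about 20% in these data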;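 also: 0% = DMSO wells given NPY plus isoproterenol and 100% = isoproterenol alone without NPY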
Target sequence (P25929 whole entry, looked up): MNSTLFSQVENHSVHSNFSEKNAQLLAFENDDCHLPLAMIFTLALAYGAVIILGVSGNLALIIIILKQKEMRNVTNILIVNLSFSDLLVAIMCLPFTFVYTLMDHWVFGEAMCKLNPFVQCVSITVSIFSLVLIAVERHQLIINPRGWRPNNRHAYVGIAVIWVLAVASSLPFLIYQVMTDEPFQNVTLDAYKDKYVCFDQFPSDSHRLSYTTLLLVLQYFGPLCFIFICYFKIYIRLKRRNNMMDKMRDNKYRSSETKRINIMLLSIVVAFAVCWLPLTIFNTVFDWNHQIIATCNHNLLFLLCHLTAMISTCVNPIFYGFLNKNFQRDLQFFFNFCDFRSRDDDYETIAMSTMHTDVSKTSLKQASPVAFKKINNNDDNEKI
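Assay system: HEK293 Y1/CNG channel cell line; Doses: single compound dose of 3.6 µM, 0.4% DMSO; Timing: dye 3 h, compound 60 min room temperature, stimulation 45 min; Technique: Membrane-potential fluorescent dye readout; Measure: % inhibition of NPY effect.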
NPY-Y1 PAM-ag: potentiates or activates human NPY-Y1 receptor | P25929 | activation, % at 3.6 µM | actives 0.37% (n = 220,000) | NPY-Y1 expressing cells, potentiator/agonist activation | AID 1304; in the data active = activation above about 33%, passing the limit was not always enough;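 also: cells stimulated with NPY at EC10 then isoproterenol at EC100; 0% = low agonist plus stimulus and 100% = saturating agonist plus stimulus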
EP2 mod: modulates human prostaglandin E2 receptor EP2 signaling | AID 940 | P43116 | actives 0.83% (n = 260,000) | EP2-expressing cells, cAMP HTRF FRET, PGE2 co-stimulation | induction, % at 25 µM;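 active = compounds whose cAMP rise, as percent of the full-agonist control response, exceeds 60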;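 also: rat C6 glioma line stably carrying human EP2 under a CMV promoter; the protocol text gives 20 µM as final concentration; 100% = response of wells given 1 µM PGE2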
Target sequence (P43116 whole entry, looked up): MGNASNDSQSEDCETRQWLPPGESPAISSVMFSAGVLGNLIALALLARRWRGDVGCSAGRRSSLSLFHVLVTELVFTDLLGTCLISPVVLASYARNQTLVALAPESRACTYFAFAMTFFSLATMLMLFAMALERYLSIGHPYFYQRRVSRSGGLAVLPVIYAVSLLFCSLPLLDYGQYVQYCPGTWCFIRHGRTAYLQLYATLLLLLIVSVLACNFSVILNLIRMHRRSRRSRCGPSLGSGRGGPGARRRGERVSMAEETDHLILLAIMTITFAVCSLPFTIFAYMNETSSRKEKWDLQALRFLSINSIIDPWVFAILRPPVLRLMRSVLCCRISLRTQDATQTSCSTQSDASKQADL
EP2 antag: EP2 receptor (human) inhibition. P43116. C6 glioma cells expressing human EP2, cAMP TR-FRET; cells stimulated with saturating PGE2. inhibition, % at 25 µM. AID 1422. actives 0.52% (n = 260,000);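 active = percent inhibition above 40 after rounding to a whole number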;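 also: rat C6 glioma host cells with rolipram phosphodiesterase inhibitor present; the protocol text gives 20 µM as final concentration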
NPY Y2 blocker: blocks the human neuropeptide Y Y2 receptor; P49146; NPY-Y2 expressing cells, antagonist mode; inhibition, % at 2.7 µM; actives 0.99% (n = 140,000); AID 793; in the data active = inhibition above about 17%;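 also: 0% = vehicle with agonist challenge and 100% = reference antagonist with challenge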
NPY-Y2 PAM-ag: potentiates or activates human NPY-Y2 receptor | cells expressing NPY-Y2, potentiator/agonist read-out | activation, % at 3.6 µM | actives 0.45% (n = 220,000); in the data active = activation above about 27%;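 also: cells stimulated with NPY near EC25 plus isoproterenol at EC100; 0% = vehicle plus submaximal agonist and 100% = vehicle plus saturating agonist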
* marks the source's active call; other numbers are inactive results; nt = no result given.

SMILES	NPY Y1 blocker	NPY-Y1 PAM-ag	EP2 mod	EP2 antag	NPY Y2 blocker	NPY-Y2 PAM-ag
COc1ccc(C(C(=O)NC2CCCC2)N(C(=O)c2ccn[nH]2)c2ccccc2F)cc1OC (centres undefined)	nt	nt	5.8	5.3	nt	nt
O=C(O)c1cc(-c2ccco2)on1	nt	nt	-18.7	9.4	nt	nt
CCOC(=O)c1cc2sccc2n1Cc1ccccc1	2.5	2.4	62.5*	6.3	11.0	5.7
CCN1CC=C2C(C#N)=C(N)C(C#N)(C#N)C(c3cc4c(cc3Cl)OCO4)C2C1 (centres undefined)	nt	nt	-43.5	11.3	nt	nt
CCOC(=O)c1c(C)n(C)c2ccc(O)c(CN(C)C)c12	-5.0	75.1*	-10.9	13.8	5.1	69.6*
COc1ccc(C(C)=O)cc1CSc1nc2cc(C(=O)O)ccc2c(=O)n1Cc1ccccc1	6.6	16.8	63.7*	11.9	1.8	8.3
CC1(C)Cc2nc3sc4c(SCC(=O)NCc5ccccc5)ncnc4c3cc2CO1	-2.2	2.8	63.2*	24.2	2.8	5.7
Nc1c(C(=O)O)ccc2c1C(=O)c1ccccc1C2=O	-2.6	-11.2	-39.7	2.3	nt	-15.4
CCn1c(SCC(=O)Nc2cc(C)on2)nc2sc3c(c2c1=O)CCCC3	10.9	-35.8	8.5	nt	6.0	-3.7
O=C(CN1C(=O)c2ccccc2C1=O)[C@@H](O)CN1C(=O)c2ccccc2C1=O	nt	nt	17.9	46.1*	nt	nt
O=C(O)c1cc2c(cc1S(=O)(=O)O)[C@@H]1[C@@H]([C@H]3[C@H]2[C@]2(Cl)C(Cl)=C(Cl)[C@@]3(Cl)C2(Cl)Cl)[C@]2(Cl)C(Cl)=C(Cl)[C@@]1(Cl)C2(Cl)Cl	nt	nt	73.3*	44.8*	nt	nt
COc1ccc(NC(=O)C2CCN(C(=O)c3ccccc3C)CC2)cc1Cl	nt	nt	-0.6	10.8	nt	nt
COC(=O)c1cc2sccc2n1Cc1nc(-c2ccc(Cl)cc2)oc1C	-0.7	7.2	27.1	6.8	0.6	-5.5
CCc1nnc(NC(=O)c2cc(-c3ccco3)nc3ccccc23)s1	0.8	7.5	-13.3	8.8	nt	4.8
COCCNC(=S)N(Cc1ccc(OC)cc1)Cc1cc2ccc(C)cc2[nH]c1=O	nt	nt	-42.8	17.1	nt	nt
O=C(CN1C(=O)c2ccccc2C1=O)c1ccccc1	0.0	-1.2	-2.6	7.3	0.9	7.0
COC(=O)c1c(C)nc2c(c(SC)nn2-c2ccccc2)c1N	2.5	4.6	63.3*	11.8	3.8	-4.7
O=C(CN(c1cccc(C(F)(F)F)c1)S(=O)(=O)c1ccc(Cl)c([N+](=O)[O-])c1)NCc1ccccc1Cl	-7.4	35.8	-8.2	7.1	-0.2	22.8
COc1cccc(/C=C2/SC(=S)N(CCC(=O)NNC(C)=O)C2=O)c1	nt	nt	-62.1	13.4	nt	nt
COCC(=O)Nc1nc2ccc(OC)cc2s1	nt	nt	-22.0	8.8	nt	nt
CC(C)c1nc2ccc(Br)cn2c1NC1CCCC1	3.1	-4.8	64.9*	0.2	nt	2.8
Cc1c(C(=O)N/N=C/c2cccnc2)sc(=S)n1C	7.7	57.1*	8.8	4.2	1.3	54.4*
COc1ccc(-c2nnc(SCC(=O)N3c4ccccc4Sc4ccccc43)o2)cc1	12.8	12.8	-2.3	2.5	-0.1	7.6
O=C(CNS(=O)(=O)c1ccc2ccccc2c1)OCc1nnc(-c2ccccc2)o1	5.2	-13.5	-39.8	40.7*	1.9	-2.4
Cc1ccc(-c2nnc(SCc3ccc(C#N)cc3)n2Cc2ccco2)cc1	21.3*	0.2	20.7	11.0	20.3*	-12.2
SMILES	NPY Y1 blocker	NPY-Y1 PAM-ag	EP2 mod	EP2 antag	NPY Y2 blocker	NPY-Y2 PAM-ag
COc1ccc([C@@H]2CN(C(=O)C(C)(C)C)C[C@H]2C(=O)O)cc1	nt	nt	8.3	nt	nt	nt
Cc1ccccc1C(=O)N1CCN(c2ccc(NC(=O)c3ccc([N+](=O)[O-])o3)cc2)CC1	nt	nt	-154.0	130.3*	nt	nt
Oc1ccccc1-c1nc(/C=C/c2ccccc2)nn1-c1ccccc1	-3.2	-1.3	50.5	14.1	1.6	-7.7
CCCC(C)NC(=O)c1ccc(CN2CCOCC2)cc1 (centres undefined)	nt	nt	-25.4	11.2	nt	nt
O=C(CN(c1cccc(C(F)(F)F)c1)S(=O)(=O)c1ccc(Cl)c([N+](=O)[O-])c1)NCc1ccccc1	-10.2	81.2*	-18.3	10.1	-1.4	60.9*
CC1(C)N=C(N)N=C(N)N1c1cccc(CN)c1	nt	-5.8	22.2	4.5	nt	-12.6
CCOC(=O)CSc1nc2c(sc(=S)n2Cc2ccco2)c(=O)n1-c1ccc(F)cc1	20.8*	-2.2	35.8	2.3	19.4*	-14.0
CC(=O)OCCCN1C(=O)c2cccc3c(Cl)ccc(c23)C1=O	nt	nt	38.6	33.7	nt	nt
COc1ccc2cc1Oc1ccc(cc1)C[C@H]1c3c(cc(OC)c4c3Oc3cc5c(cc3O4)CCN[C@H]5C2)CCN1C	nt	nt	-0.8	46.9*	nt	nt
COc1cc2c3cc1Oc1c(OC)c(OC)cc4c1[C@@H](Cc1ccc(O)c(c1)Oc1ccc(cc1)C[C@@H]3N(C)CC2)CN(C)C4	nt	nt	1.2	48.3*	nt	nt
COc1cc(OC)cc(-c2nnc(SCC(=O)N3c4ccccc4Sc4ccccc43)o2)c1	-8.6	12.1	61.0*	12.9	3.4	0.3
Cc1cc(C)cc(NC(=O)CSc2nc3ccc(Cl)cc3[nH]2)c1	nt	nt	7.5	11.8	nt	nt
COc1ccc(-n2cnnn2)c(N)c1	nt	nt	-32.8	8.9	nt	nt
CN(CCO)c1cc(NCCCN2CCC(Cc3ccccc3)CC2)c2nonc2c1[N+](=O)[O-]	-1.9	50.6*	-21.5	6.2	nt	28.8*
CCOc1ccc(N(C(C)C(=O)NCc2ccc3c(c2)OCO3)S(C)(=O)=O)cc1 (centres undefined)	nt	nt	-5.6	10.7	nt	nt
Cc1noc(C)c1CSc1nc2ccccc2n1C	4.1	11.1	-4.2	7.1	-0.7	6.5
Clc1ccc(CSc2nnc(Cn3nnc4ccccc43)o2)cc1	nt	nt	-22.5	10.5	nt	nt
Cc1ccc2cc(C(c3nnnn3C(C)(C)C)N(Cc3ccco3)Cc3cccs3)c(=O)[nH]c2c1 (centres undefined)	nt	nt	19.2	14.0	nt	nt
CCOc1nc(CC(C)C)c2c(c1C#N)CC(C)(C)OC2	nt	-7.0	61.9*	5.8	nt	-13.3
CCOC(=O)c1c(-c2ccccc2)oc2ccc(OCC(=O)O)cc12	nt	-9.4	68.3*	11.2	nt	-11.1
Fc1ccc(-c2csc3ncnc(N4CCc5ccccc5C4)c23)cc1	12.2	-6.9	63.7*	5.8	12.6	4.3
CCCCCCCCCCn1c2c(c(=N)c3c1CCC3)CCC2	92.4*	-88.0	28.3	19.1	51.2*	-77.2
O=C(Cn1nc(CNc2ccc(Cl)cc2)[n+]2c1CCCCC2)c1ccccc1	1.4	-9.6	11.2	4.7	-0.5	-1.8
